This note sets out measurements from ChEMBL document CHEMBL1151723, “Antiplasmodial alkaloids from Desmos rostrata” (J Nat Prod, 2008).

Assay [1] deals with Plasmodium falciparum. Description: Antiplasmodial activity against Plasmodium falciparum FcB1 as [3H]hypoxanthine uptake after 24 hrs. In kind it is functional, organism-based. The essentials:
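Chloroquine-resistant FcB1/Colombia P. falciparum, asynchronous cultures at 1% parasitemia, 1.5% final hematocrit. Compounds taken from 10 µg/mL DMSO solution, diluted in culture medium; 24 h at 37 °C in candle jar, then 0.5 µCi [3H]hypoxanthine per well, further 24 h. Freeze-thaw, harvest onto glass fibre filters, scintillation count; inhibition vs same-plate untreated control; IC50 by Desjardins method.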

The test system of assay [2] is KB. Description: Cytotoxicity against human KB cells after 72 hrs by neutral red staining. The format is functional, cell-based. The essentials: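 Human nasopharynx carcinoma KB cells (3 × 10^3 cells/mL) in D-MEM with 10% FCS, 2 mM L-glutamine, penicillin G, streptomycin, gentamicin. Compound stocks in DMSO/H2O (1:9). Exposure 72 h at 37 °C, air/CO2 95:5; growth read colorimetrically by neutral red uptake of living cells, relative to untreated cells.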

As for `COc1cc2c(cc1O)CC[N+]1([O-])Cc3cc(OC)c(OC)cc3C[C@@H]21` (stereo partly drawn), the results for the IC50 in assay [1] and in assay [2] were 4.2 µM and over 28 µM, respectively.

Take `COc1c(O)cc2c3c(cc4ccccc4c13)NC2=O` [ARISTOLACTAM AII]: the IC50 in assay [1] and in assay [2] was over 37 µM each time.

As for `COc1cc2c(cc1O)CC[n+]1cc3cc(OC)c(OC)cc3cc1-2` [DEHYDRODISCRETINE], the IC50 (commonly the concentration that gives 50% inhibition) in assay [1] was 0.9 µM; in assay [2], over 29 µM.

As to `COc1ccc2c(c1OC)C[C@H]1NCCc3c(OC)c4c(c-2c31)OCO4` [DESMOROSTRATINE], the results for the IC50 in assay [1] and in assay [2] were 3.6 µM and 2.4 µM, respectively.

Consider `COc1cc2c(cc1O)CCN1Cc3cc(OC)c(OC)cc3C[C@@H]21` [DISCRETINE], for which the IC50 was 1.6 µM in assay [1] and over 29 µM in assay [2].

For `CC(=O)O[C@@]12CO[C@@H]1C[C@H](O)[C@@]1(C)C(=O)[C@H](O)C3=C(C)[C@@H](OC(=O)[C@H](O)[C@@H](NC(=O)OC(C)(C)C)c4ccccc4)C[C@@](O)([C@@H](OC(=O)c4ccccc4)[C@H]21)C3(C)C` [DOCETAXEL], the IC50 in assay [2] came out at 0.0002 µM.

`COc1cc2c(cc1OC)-c1c(OC)c(O)cc3c1[C@H](C2)N(C)CC3` [PREDICENTRINE]: the IC50 in assay [1] is 27.8 µM; in assay [2], over 29 µM.
